KCC2 mod – KCC2 (human) Cl- transport modulation; Q9H2X9; KCC2 cells, thallium flux FluoZin-2 fluorescence; B-score of Tl+ flux slope (higher = more flux/activation; lower = inhibition) at 10 µM; actives 2.2% (n = 190,000);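 active = thallium flux slope and its plate-corrected score both differing from the plate sample mean at a set confidence after two filtering rounds, in either direction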;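 also: slope of fluorescence scaled to starting intensity during 10 to 20 s after thallium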
Target sequence (Q9H2X9 whole entry, looked up): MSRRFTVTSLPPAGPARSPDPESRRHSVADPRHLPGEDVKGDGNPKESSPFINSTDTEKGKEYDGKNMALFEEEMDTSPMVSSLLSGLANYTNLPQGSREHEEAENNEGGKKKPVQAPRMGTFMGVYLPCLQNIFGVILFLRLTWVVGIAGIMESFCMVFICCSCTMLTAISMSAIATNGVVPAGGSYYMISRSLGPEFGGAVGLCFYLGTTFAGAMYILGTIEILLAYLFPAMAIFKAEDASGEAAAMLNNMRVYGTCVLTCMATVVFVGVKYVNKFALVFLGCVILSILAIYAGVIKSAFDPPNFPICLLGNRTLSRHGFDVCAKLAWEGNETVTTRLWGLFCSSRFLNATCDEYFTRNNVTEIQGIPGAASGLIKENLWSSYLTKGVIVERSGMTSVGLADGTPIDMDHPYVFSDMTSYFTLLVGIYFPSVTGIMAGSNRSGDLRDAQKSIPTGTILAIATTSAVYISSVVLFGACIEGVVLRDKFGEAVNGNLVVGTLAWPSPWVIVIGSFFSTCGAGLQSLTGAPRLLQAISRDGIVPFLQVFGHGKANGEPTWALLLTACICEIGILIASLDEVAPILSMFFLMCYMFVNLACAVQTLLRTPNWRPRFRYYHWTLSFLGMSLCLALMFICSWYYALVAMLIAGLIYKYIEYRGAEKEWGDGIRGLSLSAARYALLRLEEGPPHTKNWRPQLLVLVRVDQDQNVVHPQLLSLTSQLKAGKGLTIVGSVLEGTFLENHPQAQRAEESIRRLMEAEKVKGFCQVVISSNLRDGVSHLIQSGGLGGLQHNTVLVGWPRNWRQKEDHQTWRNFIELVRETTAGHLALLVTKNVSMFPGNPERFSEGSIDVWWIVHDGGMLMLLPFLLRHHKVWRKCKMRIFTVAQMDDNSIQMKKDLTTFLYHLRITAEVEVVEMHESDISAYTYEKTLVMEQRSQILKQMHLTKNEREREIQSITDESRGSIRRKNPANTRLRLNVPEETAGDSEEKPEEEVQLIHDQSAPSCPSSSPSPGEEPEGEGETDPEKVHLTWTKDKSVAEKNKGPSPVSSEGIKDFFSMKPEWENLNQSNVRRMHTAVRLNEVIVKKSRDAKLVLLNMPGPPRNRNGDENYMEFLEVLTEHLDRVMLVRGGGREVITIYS
ABCB1 inh – blocks JC-1 efflux by human ABCB1 transporter | P08183 | CCRF-Adr cells, flow cytometry | inhibition, % at 6.6 µM | actives 0.067% (n = 190,000); in the data active = inhibition above about 40%;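 also: higher value means more JC-1 retained so stronger ABCB1 efflux block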
ROMK mod – modulates human ROMK potassium channel activity; AID 1918; Tet-inducible ROMK, thallium flux fluorescence; actives lie on both sides; actives 2% (n = 130,000); P48048; B-score at 10 µM;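 active = signal ratio slope over the read window, or its plate-corrected B-score, at least 3 SD from the plate mean, either direction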;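 also: B-score of the F/F0 ratio slope over 7 to 12 s after thallium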
ABCG2 inh – blocks JC-1 efflux by human ABCG2 transporter; IgMXP3 cells, flow cytometry; inhibition, % at 6.6 µM; actives 0.1% (n = 190,000); AID 1325;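 active = inhibition above 80%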
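Measure – % inhibition of efflux relative to nicardipine and DMSO · Test system – ABCG2 IgMXP3 and barcoded ABCB1 CCRF-Adr cell mix · Control set – nicardipine as high control, DMSO as low control · Compound – one concentration, 6.6 µM final · Signal – flow cytometry of retained JC-1 fluorescence · Timing – 10 min exposure at 25 °C with rotation, no wash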
PMI act hi M6P – PMI (human) activation, high substrate; actives 0.34% (n = 190,000); activation factor at 20 µM; coupled PMI enzyme assay, resazurin fluorescence, 20 min; stronger effect = higher value; 1 = untreated enzyme, 0 = substrate-free blank; AID 1216;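 active = activation factor of 2 or more at 20 µM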
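Test system: human phosphomannose isomerase with PGI, G6PDH, diaphorase coupling enzymes; amount: 15 ng/mL PMI; incubation: enzyme reaction with compound 20 min at room temperature; technique: resorufin fluorescence (Ex 544/Em 590 nm) from resazurin via diaphorase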
PMI act – phosphomannose isomerase (human) activation | activation factor at 20 µM | purified human PMI, coupled resazurin fluorescence, 20 min; stronger effect = higher value; 1 = vehicle control, 0 substrate-free wells | P34949 | actives 0.005% (n = 190,000);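 active = activation factor of 2 or more at 20 µM, relative to plate controls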
KCC2 sec1 – confirmation of human KCC2 transport modulators; shares compounds with KCC2 mod; actives 15% (n = 3,700); AID 1713; normalised thallium flux (F/F0 slope) at 10 µM; HEK293-KCC2, thallium flux, FluoZin2 fluorescence; stronger effect = higher value;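 active = thallium flux slope above the same plate's solvent-only control mean plus 3 SD; inconclusive = the two replicate wells disagree; inactive = no significant difference from solvent-only control wells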
KCC2 bumet counter – bumetanide-insensitive thallium flux in KCC2 cells with ouabain, counter-screen | shares compounds with KCC2 mod | HEK293-KCC2 + bumetanide/ouabain, thallium flux FluoZin2; stronger effect = higher value | normalized thallium flux at 10 µM | actives 49% (n = 3,700);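 active = thallium entry rate above the same plate's blocked-transporter control wells by more than 3 SD; inconclusive = the two repeat wells disagree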;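 also: raw slope of fluorescence over initial fluorescence between 10 and 20 s after thallium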
KCC2 sec2 – KCC2 (human) modulation, second secondary assay. actives 23% (n = 3,700). shares compounds with KCC2 mod. HEK293-KCC2, thallium flux FluoZin2 fluorescence; actives lie on both sides; F/F0 rise rate, 10–20 s post-thallium. normalized thallium flux at 10 µM;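 active = thallium flux slope more than 3 SD above or below the plate's solvent-only control mean, mostly below; inconclusive = the two repeat wells disagreed; inactive = no significant shift from solvent-only controls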
HEK counter1 – counter-screen for KCC2 modulators: effect in parental HEK293 cells. thallium flux rate (normalised fluorescence) at 10 µM. AID 1716. actives 46% (n = 3,700). shares compounds with KCC2 mod. thallium flux FluoZin2, ouabain; baseline-ratio fluorescence slope, 10–20 s after thallium;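 active = thallium flux rate significantly above the same plate's solvent-only control wells, beyond their mean plus 3 SD; inconclusive = the two replicate wells gave conflicting results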
KCC2 retest ouab – confirmation of human KCC2 modulators with ouabain | HEK293-KCC2, thallium flux FluoZin2 fluorescence; bidirectional: low = inhibitor, high = activator | shares compounds with KCC2 mod | raw Tl+ flux slope (below DMSO = inhibition, above = activation) at 10 µM | actives 48% (n = 3,700) | AID 1717;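 active = thallium flux slope beyond 3 SD from same-plate DMSO control mean in most replicates, usually higher, sometimes lower; inconclusive = repeat tests gave conflicting results; inactive = no significant difference from controls in most replicates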;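 also: slope of initial-normalized fluorescence between seconds 10 and 20 after thallium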
HEK293 Tl flux2 – acts in parental HEK cells, second KCC2 counter-screen; shares compounds with KCC2 mod; HEK293 parental, thallium flux FluoZin-2 fluorescence slope; thallium flux slope at 10 µM; actives 33% (n = 3,700);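 active = thallium flux slope above the same plate's solvent-control mean plus 3 SD in both duplicate wells; inconclusive = duplicate wells that disagreed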;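 also: run without ouabain in cells lacking the KCC2 cotransporter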
Large screens that a line does not name were inactive (follow-up assays come after a bar, where shown). In the library only some 3.3% were active in any assay of this set; here they are far more common.

COCCNC(C)C(=O)C12CC3CC(CC(C3)C1)C2 (centres undefined)	KCC2 mod 9.01 (no result: ROMK mod) | KCC2 sec1 inactive | KCC2 bumet counter inactive | KCC2 sec2 inactive | HEK counter1 inactive | KCC2 retest ouab inactive | HEK293 Tl flux2 inactive
Cc1ccc(S(=O)(=O)N2CC(O)CC2C(=O)OCC(=O)c2ccccc2Cl)cc1C (centres undefined)	KCC2 mod -4.1 (no result: ROMK mod) | KCC2 sec1 inconclusive | KCC2 bumet counter inactive | KCC2 sec2 inactive | HEK counter1 inactive | KCC2 retest ouab 0.015 | HEK293 Tl flux2 inactive
CNC(=O)Nc1cc(NC(=O)NC)cc(C(F)(F)F)c1	none (no result: ABCB1 inh, ABCG2 inh, PMI act hi M6P, PMI act)
Cc1ccc(OCC(=O)NNC(=O)CSc2ncnc3sc(C)c(C)c23)cc1	KCC2 mod 13 (no result: ROMK mod) | KCC2 sec1 inactive | KCC2 bumet counter 0.016 | KCC2 sec2 inactive | HEK counter1 0.02 | KCC2 retest ouab 0.029 | HEK293 Tl flux2 0.013
Cc1ccc(CNC(=O)c2cc3c(=O)n(C)c4ccccc4c3n2C)o1	KCC2 mod -4.3 (no result: ROMK mod) | KCC2 sec1 inactive | KCC2 bumet counter inactive | KCC2 sec2 inactive | HEK counter1 inactive | KCC2 retest ouab 0.022 | HEK293 Tl flux2 inconclusive
COCCn1c(=S)[nH]c2ccc(N(C)C)cc2c1=O	KCC2 mod 3.21 | KCC2 sec1 inactive | KCC2 bumet counter 0.00828 | KCC2 sec2 inactive | HEK counter1 0.00951 | KCC2 retest ouab inactive | HEK293 Tl flux2 0.0121
Cn1cc([N+](=O)[O-])c(C(=O)n2cccn2)n1	none (no result: ABCB1 inh, ROMK mod, ABCG2 inh, PMI act hi M6P, PMI act)
c1ccc(CNc2ncnc3sc4c(c23)CCC4)nc1	KCC2 mod -4.2 (no result: ROMK mod) | KCC2 sec1 inactive | KCC2 bumet counter inactive | KCC2 sec2 inactive | HEK counter1 0.0059 | KCC2 retest ouab inactive | HEK293 Tl flux2 inactive
COc1ccc(CNC(=O)c2ccc(N3CCCC3=O)cc2)cc1	none
Cc1ccc(Nc2c([N+](=O)[O-])c(=O)oc3ccccc23)cc1C	KCC2 mod -2.8 | KCC2 sec1 inactive | KCC2 bumet counter inactive | KCC2 sec2 inactive | HEK counter1 inconclusive | KCC2 retest ouab inactive | HEK293 Tl flux2 inactive
O=c1oc2ccccc2c(Nc2ccc(Cl)cc2)c1[N+](=O)[O-]	none (no result: ABCB1 inh, ABCG2 inh, PMI act hi M6P, PMI act)
O=C(COc1ccccc1Cl)NC(=O)NC1CCCC1	none (no result: KCC2 mod, ROMK mod)
Cc1sc2ncnc(SCC(=O)c3ccc(O)cc3O)c2c1C	KCC2 mod 102 (no result: ABCB1 inh, ROMK mod, ABCG2 inh, PMI act hi M6P, PMI act) | KCC2 sec1 0.01 | KCC2 bumet counter 0.087 | KCC2 sec2 0.076 | HEK counter1 0.076 | KCC2 retest ouab 0.078 | HEK293 Tl flux2 0.055
C/C(=C\c1ccccc1)C(=O)Nc1ccc(S(=O)(=O)Nc2ncccn2)cc1	none
OCCN1CCN(CCCN2c3ccccc3Sc3ccc(C(F)(F)F)cc32)CC1	none (no result: ROMK mod)
CCn1ncc(Br)c1C(=O)Nc1ccc(C(=O)OC(C)C)cc1	KCC2 mod 5.3 | KCC2 sec1 inactive | KCC2 bumet counter inactive | KCC2 sec2 inactive | HEK counter1 inactive | KCC2 retest ouab inactive | HEK293 Tl flux2 inactive
O=C(O)CCn1c(SCc2ccccc2)nc2ccccc21	KCC2 mod -4.2 | KCC2 sec1 inactive | KCC2 bumet counter inactive | KCC2 sec2 inactive | HEK counter1 inactive | KCC2 retest ouab 0.015 | HEK293 Tl flux2 inactive
CC(C)n1c(CSCc2ccc(Cl)cc2Cl)n[nH]c1=S	KCC2 mod 9.29 | KCC2 sec1 inactive | KCC2 bumet counter 0.0829 | KCC2 sec2 inactive | HEK counter1 0.0284 | KCC2 retest ouab 0.0527 | HEK293 Tl flux2 0.0129
O=C(C1CCN(S(=O)(=O)c2cccc3cccnc23)CC1)N1CCN(c2ccccc2)CC1	none (no result: ROMK mod)
COc1ccc(C(=O)N(c2ccc(OC)cc2)S(=O)(=O)c2cccs2)cc1	none
CCc1ccc(-n2c(SCC(=O)c3ccc4c(c3)NC(=O)CO4)nc3ccccc3c2=O)cc1	KCC2 mod 2.9 | KCC2 sec1 inactive | KCC2 bumet counter 0.012 | KCC2 sec2 inactive | HEK counter1 0.0086 | KCC2 retest ouab inconclusive | HEK293 Tl flux2 inactive
CSCCC(=O)N1CCCC(CNC(=O)c2ccc(-c3ccccc3)cc2)C1 (centres undefined)	KCC2 mod -5.8 (no result: PMI act hi M6P, PMI act) | KCC2 sec1 inactive | KCC2 bumet counter inactive | KCC2 sec2 0.021 | HEK counter1 inactive | KCC2 retest ouab 0.013 | HEK293 Tl flux2 inactive
CCOCCCNS(=O)(=O)c1ccc(NC(=O)Cc2c(F)cccc2Cl)cc1	none (no result: KCC2 mod)
N#CC1=C(S)N=C(N)C(c2nc(-c3ccccc3)cs2)C12CCCCC2 (centres undefined)	KCC2 mod -3.9 | KCC2 sec1 inactive | KCC2 bumet counter inactive | KCC2 sec2 0.022 | HEK counter1 inactive | KCC2 retest ouab 0.016 | HEK293 Tl flux2 inactive
Cc1cc(N2CCN(C)CC2)ccc1NC(=O)c1cccc(S(=O)(=O)N2CCc3ccccc3C2)c1	none (no result: ROMK mod)
Cc1ccc(O)c(C(=O)CC(=O)c2ccccc2Cl)c1	none (no result: KCC2 mod, ROMK mod) | KCC2 sec1 inconclusive | KCC2 bumet counter 0.064 | KCC2 sec2 inactive | HEK counter1 0.038 | KCC2 retest ouab 0.055 | HEK293 Tl flux2 0.012
O=C(c1cccc(-c2ccc(O)cc2)c1)N1CCN(c2ccc(F)cc2)CC1	none
CCCCN1C(=O)N(C)C2NC(=S)NC21 (centres undefined)	none (no result: ABCB1 inh, ROMK mod, ABCG2 inh, PMI act hi M6P, PMI act)
Cc1ccc(S(=O)(=O)NCC[C@@]2(C)C3CCC2(C)C(=O)C3)cc1 (some centres undefined)	none (no result: ABCB1 inh, ROMK mod, ABCG2 inh, PMI act hi M6P, PMI act)
